# Out of some 340,000 compounds screened, about 1,100 (0.32%) were called active. Only a selection was taken, and actives are over-represented in it overall. A number with no mark means an inactive call.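 The calls were made as follows: active = inhibition above a set limit, near 3 SD of compounds lacking own fluorescence (cut at about 54% in these data); inactive = the rest.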
# Test system: beta-arrestin 1 C-terminal peptide binding to AP2 beta2-adaptin appendage (human)
# Experiment: blockers of arrestin peptide association with AP2 adaptin – biochemical, GPCR trafficking, flow cytometry, primary screen (AID 504490);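 also: plate controls were DMSO wells for no effect and 5 µM unlabelled arrestin peptide for full effect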
# Settings: FITC-arrestin peptide / GST-AP2 beads, at 10 µM, hits give high values, AP2 beta2 appendage carries R879A mutation
# Summary of the method: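 System: GST-AP2 R879A glutathione beads. Medium: PBS with 0.05% Tween 20 and 0.1% BSA. Also added: FITC-arrestin peptide, 50 nM. Incubation: 12 min plus 1 h, RT. Measured by: high-throughput flow cytometry of beads, ex 488, em 535 nm. Evaluation: percent drop in bead-associated FITC signal.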
row,SMILES,inhibition
1,N#Cc1c(N)n(CCOC(=O)c2ccc(Cl)cc2)c2nc3ccccc3nc12,3.34%
2,CC(C)(C)OC(=O)N1CCC(NC(=O)c2[nH]cnc2C(=O)N[C@@H](Cc2ccccc2)C(=O)OCc2ccccc2)CC1,9.22%
3,Cc1ccc(NS(=O)(=O)c2cn(C)c(=O)n(C)c2=O)c(C)c1,-3.22%
4,O=C(CN1C(=O)NC2(CCCCCC2)C1=O)NCc1ccc(F)cc1,13.2%
5,CC(=O)c1cccc(NC(=O)[C@@H](NC(N)=O)C(C)C)c1,15.6%
6,CCOc1ccccc1Nc1ccc(C(=O)O)cc1[N+](=O)[O-],35.8%
7,CCc1ccc(NC(=O)Nc2ccncc2)cc1,0.23%
8,O=CN1CCN(C(=O)c2ccc3c(c2)OCO3)CC1,-7.77%
9,Cc1ccc(-c2cccc([C@H]3[C@@H]4C=CC[C@@H](C)[C@@H]4C(=O)N3Cc3ccccc3)c2)cc1,-6.59%
10,CCC(CC)c1nnc(NC(=O)c2nn(C)c(=O)c3ccccc23)s1,-0.4%
11,Cc1cccn2c(=O)c(/C=C(\C#N)C(N)=O)c(N3CCCCCC3)nc12,-21.3%
12,COc1ccc(Br)cc1CN(C)CC(=O)Nc1cc(Cl)cc(Cl)c1,4.23%
13,CC(NCCc1ccc(S(N)(=O)=O)cc1)C(=O)NCc1ccccc1 (centres undefined),57.4% (active)
14,COc1ccc(Cc2nnc(NC(=O)Cc3cccs3)s2)cc1,5.51%
15,CCc1cccc(C)c1NC(=S)N(CCCN1CCN(C)CC1)Cc1cccs1,-5.26%
16,COCC(C)OC(=O)c1c(N)n(CCCN2CCOCC2)c2nc3ccccc3nc12 (centres undefined),-8.22%
17,O=C(CSc1nnc(-c2ccncc2)n1C1CCCCC1)Nc1ccccc1,0.57%
18,CCCCN(CC)CCNC(=O)CCNC(=O)Cn1ccc2ccccc2c1=O,1.19%
19,CC(C)Cn1c(N)c(C(=O)COC(=O)CN2C(=O)C3CC=CCC3C2=O)c(=O)n(C)c1=O (centres undefined),1.01%
20,Oc1ccc(C2Nc3cccc4cccc(c34)N2)cc1,56.2% (active)

row,SMILES,inhibition
1,c1ccc(CC2CCN(c3nc4ccccc4n4cnnc34)CC2)cc1,-7.81%
2,CCC(C)NC(=O)C1CCC(=O)N1Cc1ccc(C)cc1 (centres undefined),3.49%
3,COc1cc2c(cc1NC(=O)CN1CCN(S(=O)(=O)c3ccc(F)cc3)CC1)oc1ccccc12,11.4%
4,CSCC[C@H](NC(=O)N1CCn2c1nc1ccccc12)C(=O)NC1CCCCC1,-6.82%
5,Cc1ccc(NC(=S)Nc2ccc(F)cc2)cc1,2.86%
6,Cc1cccc(Nc2ccccc2C(=O)NCc2ccco2)c1C,99.8% (active)
7,NC(=O)C1CCN(C(=O)CC2C(=O)NCCN2Cc2cccc(Oc3ccccc3)c2)CC1 (centres undefined),68.5% (active)
8,O=C(Nc1nc(-c2ccco2)c(-c2ccco2)s1)c1ccco1,8.21%
9,Cc1noc(C)c1CSc1nnc2ccc3ccccc3n12,-1.44%
10,C/C(Cl)=C\Cn1c(Nc2cccc(C)c2)nc2c1c(=O)n(C)c(=O)n2C,-6.48%
11,Cc1ccc(C(=O)NC(C)c2ccccc2)cc1Br (centres undefined),-2.36%
12,CC(NC(=O)c1cc2cc(Cl)ccc2oc1=N)c1ccccc1 (centres undefined),56% (active)
13,COc1cccc(-n2c(SCC(=O)c3c[nH]c4ccccc34)nc3ccccc3c2=O)c1,105% (active)
14,COc1ccc(CNCCCn2cnc3c(OCc4ccccc4)ncnc32)cc1,3.96%
15,CC12COC3(C(=O)Nc4ccc(Cl)cn4)CC1CCC32C (centres undefined),1.37%
16,Cc1ccc(OCCCCc2c(C)n[nH]c2C)cc1,65.1% (active)
17,Clc1cc(-c2ccc(/C=N/n3cnnc3)o2)ccc1Br,1.32%
18,COc1ccc(-c2nnc(-c3ccc4ccccc4c3)o2)cc1,5.64%
19,Cn1c(=O)c([N+](=O)[O-])c(Oc2ccccc2)c2ccccc21,54.9% (active)
20,Cc1ccc(N2C(=O)C(NC(=O)c3c(F)cccc3F)(C(F)(F)F)C3=C2CC(C)(C)CC3=O)cc1 (centres undefined),11.2%

row,SMILES,inhibition
1,Cc1c(C2=CCN(S(=O)(=O)c3ccc(Cl)cc3)CC2)c2ccccc2n1C,6.61%
2,Brc1ccccc1C1N=C(c2ccccc2)NO1 (centres undefined),-3.82%
3,Cc1ccc(Nc2ccc(C(N)=O)cc2[N+](=O)[O-])cc1,54.7% (active)
4,CC(C)(C)c1ccc(C(=O)NCCn2c(N)c(C#N)c3nc4ccccc4nc32)cc1,94.7% (active)
5,Cc1cccc(NC(=O)c2ccc([N+](=O)[O-])o2)c1,5.65%
6,O=C(NCCN1CCOC1=O)C1CCC(=O)N(CCc2ccc(Cl)cc2)C1 (centres undefined),-10.1%
7,COCCNC(=O)Nc1ccc2nc(-c3ccco3)c(-c3ccco3)nc2c1,68% (active)
8,O=C(OCc1nc2ccccc2[nH]1)C1CCCCC1,-0.04%
9,COC(=O)c1ccc(CSc2nc3ccccc3c(=O)n2-c2cccc(OC)c2)o1,5.8%
10,O=C(CNC(=O)c1ccc(Br)o1)Nc1ccccc1,7.78%
11,CCc1cccc2c(C=C(C#N)C#N)cn(CC(=O)N3CCCCC3)c12,9.35%
12,CC(=O)Nc1ccc(NC(=O)CSC2=NS(=O)(=O)c3ccccc3N2)cc1,22%
13,CN1CCN(c2ccc(NC(=O)c3cc(Cl)c4c(c3)OCCO4)cc2)CC1,30.2%
14,COc1cccc(OCC(O)CNC(=O)c2oc3c(C)c(C)ccc3c2C)c1 (centres undefined),2.32%
15,Cc1ccc(N(Cc2ccc(C(=O)Nc3ccccc3C(=O)NCc3ccco3)cc2)S(C)(=O)=O)cc1C,-0.75%
16,CCCCNC(=O)C1CCC(=O)N1CCc1ccccc1 (centres undefined),-2.64%
17,CN(CCCC(=O)Nc1nccs1)S(=O)(=O)c1ccc(Cl)cc1,-5.07%
18,O=C(C1CCCO1)N1CCN(S(=O)(=O)c2ccc(Br)cc2)CC1 (centres undefined),54.4% (active)
19,CCN(CC)Cc1c(C(=O)N/N=C/c2cccc(OCc3ccc(F)cc3)c2)nnn1-c1nonc1N,-0.16%
